Experimental findings from ChEMBL document CHEMBL3259637, “Synthesis and antiproliferative effect of novel 4-thiazolidinone-, pyridine- and piperazine-based conjugates on human leukemic cells” (Eur J Med Chem, 2014) are described below.

The source made the active and inactive calls. The calls are words filed in the database; no cut-off is given here.

Experiment [1] deals with Jurkat. The experiment in a line: Antiproliferative activity against human Jurkat cells after 48 to 72 hrs by trypan blue dye exclusion assay and MTT assay. The class given is functional, cell-based. A general note: Formazan colour is commonly taken as a measure of viable cells.
For experiment [2], the system named is K562. The experiment in a line: Antiproliferative activity against human K562 cells after 48 to 72 hrs by trypan blue dye exclusion assay and MTT assay. The class given is functional, cell-based.
The nature of experiment [3]: Antiproliferative activity against human NALM6 cells after 48 to 72 hrs by trypan blue dye exclusion assay and MTT assay. Conditions: NALM-6. The format is functional, cell-based.
In experiment [4] the test system is NALM-6. As to the kind of experiment: Induction of cell death in human NALM6 cells assessed as mitochondrial membrane potential depolarization after 48 hrs by JC1 staining based flow cytometry. The class given is functional. Put shortly:
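Nalm6 cells were exposed to 5, 10 and 20 µM for 48 h, then loaded with JC-1 (0.5 µM) at 37°C for 30 min and PBS-washed. Flow cytometry used 488 nm excitation, reading emission at 530/630 and 580/610 nm on 10,000 cells. The ratio of red to green fluorescent cells was reported. 2,4-DNP was the positive control and DMSO the vehicle control.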

Experiment [5] can be described thus: Cell cycle arrest in human NALM6 cells assessed as change in cell cycle distribution at 5 to 10 uM after 48 hrs by propidium iodide staining based flow cytometry. The format is functional. The conditions noted are these: NALM-6. Put shortly:
(§1)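 Nalm6 cells (about 0.75 × 10⁵ cells/ml) were treated at 5, 10 and 20 µM for 48 h, with a DMSO vehicle control. Cells were PBS-washed, treated with RNase (50 µg/ml), stained with propidium iodide and analysed by flow cytometry (488 nm excitation, 560/670 emission). At least 10,000 cells per sample; subG1, G1, S and G2/M fractions scored. Two independent experiments.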
On the technique in general: A flow cytometer gives signals particle by particle.

Experiment [6] in a line: Cell cycle arrest in human NALM6 cells assessed as accumulation at G2/M phase at 20 uM after 48 hrs by propidium iodide staining based flow cytometry. The format is functional. Conditions: NALM-6. The procedure, abridged:
as §1

A short description of experiment [7]: Cell cycle arrest in human NALM6 cells assessed as accumulation at subG1 phase at 20 uM after 48 hrs by propidium iodide staining based flow cytometry. The conditions noted are these: NALM-6. The format is functional. Put shortly:
as §1

A short description of experiment [8]: Cell cycle arrest in human NALM6 cells assessed as change in cell cycle distribution after 48 hrs by propidium iodide staining based flow cytometry. Conditions: NALM-6. The class given is functional. The procedure, abridged:
as §1

As a reminder, the IC50 is the concentration that gives 50% inhibition. Lower therefore signals greater potency. Take `COC(=O)c1ccc(C2SCC(=O)N2c2ccc(N3CCN(Cc4cccc(C)c4)CC3)cn2)c(OC)c1` (stereo not given): the results for the half-maximal inhibitory concentration (IC50) in experiment [1], in experiment [2] and in experiment [3] were above 100 µM, above 100 µM and 27.3 µM, respectively.
Consider `COC(=O)c1ccc(C2SCC(=O)N2c2ccc(N3CCN(S(=O)(=O)c4ccc(OC)cc4)CC3)cn2)c(OC)c1` (stereo not given), for which the IC50 stood at 45.2 µM in experiment [1], 54.5 µM in experiment [2] and 29.4 µM in experiment [3].
As to `COC(=O)c1ccc(C2SCC(=O)N2c2ccc(N3CCN(S(=O)(=O)c4ccc([N+](=O)[O-])cc4)CC3)cn2)c(OC)c1` (stereo not given), the half-maximal inhibitory concentration (IC50) in experiment [1] is 54 µM; in experiment [2], 65.2 µM; in experiment [3], above 100 µM.
The like results for `COC(=O)c1ccc(C2SCC(=O)N2c2ccc(N3CCN(S(=O)(=O)c4ccccc4)CC3)cn2)c(OC)c1` (stereo not given) were, in that order, 52.9 µM, 65.6 µM and 48.4 µM.
As to `COC(=O)c1ccc(C2SCC(=O)N2c2ccc(N3CCNCC3)cn2)c(OC)c1` (stereo not given), the Activity result in experiment [4] and in experiment [8] was “Dose-dependent effect” throughout. In addition, the IC50 was 19.3 µM in experiment [1], 15.2 µM in experiment [2] and 9.71 µM in experiment [3]. Moreover, the outcome in experiment [5], in experiment [6] and in experiment [7] was Active.
Turning to `COC(=O)c1ccc(C2SCC(=O)N2c2ccc(N3CCN(S(=O)(=O)c4ccc(F)cc4)CC3)cn2)c(OC)c1` (stereo not given), the IC50 is 78.3 µM in experiment [1], above 100 µM in experiment [2] and above 100 µM in experiment [3].
For the compound `COC(=O)c1ccc(C2SCC(=O)N2c2ccc(N3CCN(Cc4ccc(Cl)c(Cl)c4)CC3)cn2)c(OC)c1` (stereo not given), the half-maximal inhibitory concentration (IC50) is 61 µM in experiment [1], above 100 µM in experiment [2] and above 100 µM in experiment [3].
Consider `COC(=O)c1ccc(C2SCC(=O)N2c2ccc(N3CCN(S(=O)(=O)c4c(C)cc(C)cc4C)CC3)cn2)c(OC)c1` (stereo not given), for which the half-maximal inhibitory concentration (IC50) in experiment [1] was above 100 µM; in experiment [2] it was 53.5 µM; in experiment [3] it was above 100 µM.
Consider `COC(=O)c1ccc(C2SCC(=O)N2c2ccc(N3CCN(Cc4cc(OC)c(OC)c(OC)c4)CC3)cn2)c(OC)c1` (stereo not given), for which the results for the IC50 in experiment [1], in experiment [2] and in experiment [3] were 41 µM, above 100 µM and above 100 µM, respectively.
In the case of `CC(=O)O[C@H]1C(=O)[C@@]2(C)[C@H]([C@H](OC(=O)c3ccccc3)[C@]3(O)C[C@H](OC(=O)[C@H](O)[C@@H](NC(=O)c4ccccc4)c4ccccc4)C(C)=C1C3(C)C)[C@]1(OC(C)=O)CO[C@@H]1C[C@@H]2O` [PACLITAXEL], the IC50 in experiment [1] was 0.0045 µM; in experiment [3], 0.0041 µM.
As for `COC(=O)c1ccc(C2SCC(=O)N2c2ccc(N3CCN(S(=O)(=O)c4cc(Cl)ccc4Cl)CC3)cn2)c(OC)c1` (stereo not given), the IC50 in experiment [1] was above 100 µM; in experiment [2], above 100 µM; in experiment [3], 27.4 µM.
As to `COC(=O)c1ccc(C2SCC(=O)N2c2ccc(N3CCN(Cc4cccc([N+](=O)[O-])c4)CC3)cn2)c(OC)c1` (stereo not given), the half-maximal inhibitory concentration (IC50) in experiment [1] was 37.4 µM; in experiment [2], 68.7 µM; in experiment [3], above 100 µM.
